According to ChEMBL document CHEMBL1155553, “Design and synthesis of alpha-ketoamides as cathepsin S inhibitors with potential applications against tumor invasion and angiogenesis” (J Med Chem, 2010):

System: not listed separately
Test: Antiinvasive activity in human CL1-5 cells assessed as cellular migration after 24 hrs by fluorescence assay relative to control
Assay type: functional
Set-up: concentration or dose not given beside the values
Conditions: not given

Structure (SMILES) | Activity
CCOC(=O)CNC(=O)C(=O)C(COCc1ccccc1)NC(=O)[C@H](CC1CCCCC1)NC(=O)c1cc2ccccc2n1C (some centres undefined) | 69%
CCOC(=O)CNC(=O)C(=O)C(COCc1ccccc1)NC(=O)[C@H](CC1CCCCC1)NC(=O)Cc1cccc2ccccc12 (some centres undefined) | 41%
CCOC(=O)CNC(=O)C(=O)C(COCc1ccccc1)NC(=O)[C@H](CC1CCCCC1)NC(=O)c1cc(SC)ccc1Cl (some centres undefined) | 65%
CCOC(=O)CNC(=O)C(=O)C(COCc1ccccc1)NC(=O)[C@H](CC1CCCCC1)NC(=O)c1cc(Cl)cc([N+](=O)[O-])c1 (some centres undefined) | 80%
N#C[C@H](COCc1ccccc1)NC(=O)[C@H](CC1CCCCC1)NC(=O)N1CCOCC1 | 67%
CCOC(=O)CNC(=O)C(=O)C(COCc1ccccc1)NC(=O)[C@H](CC1CCCCC1)NC(=O)Cc1cccs1 (some centres undefined) | 67%
CCOC(=O)CNC(=O)C(=O)C(COCc1ccccc1)NC(=O)[C@H](CC1CCCCC1)NC(=O)c1ccc(Br)o1 (some centres undefined) | 80%
CCOC(=O)CNC(=O)C(=O)C(COCc1ccccc1)NC(=O)[C@H](CC1CCCCC1)NC(=O)c1ccc(C)cc1 (some centres undefined) | 55%

Target: Cathepsin B (Homo sapiens) (UniProt P07858)
Test: Inhibition of cathepsin B assessed as proteolytic activity at 40 nM by fluorimetric assay
Set-up: Activity: scale not given: the % may be the effect or the level left
Conditions: not given

Structure (SMILES) | Activity
CCOC(=O)CNC(=O)C(=O)C(COCc1ccccc1)NC(=O)[C@H](CC1CCCCC1)NC(=O)c1cc(SC)ccc1Cl (some centres undefined) | 92%
N#C[C@H](COCc1ccccc1)NC(=O)[C@H](CC1CCCCC1)NC(=O)N1CCOCC1 | 104%

System: HUVEC
Test: Cytotoxicity against HUVEC by MTT assay
Assay type: cell-based
Conditions: Homo sapiens
How it was run: (§1)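 Overall cytotoxicity measured by MTT proliferation assay, compounds tested at concentrations up to 50 μM.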

Structure (SMILES) | IC50
CCOC(=O)CNC(=O)C(=O)C(COCc1ccccc1)NC(=O)[C@H](CC1CCCCC1)NC(=O)c1cc(SC)ccc1Cl (some centres undefined) | > 50000 nM
CCOC(=O)CNC(=O)C(=O)C(COCc1ccccc1)NC(=O)[C@H](CC1CCCCC1)NC(=O)c1cc(Cl)cc([N+](=O)[O-])c1 (some centres undefined) | > 50000 nM
N#C[C@H](COCc1ccccc1)NC(=O)[C@H](CC1CCCCC1)NC(=O)N1CCOCC1 | > 50000 nM
CCOC(=O)CNC(=O)C(=O)C(COCc1ccccc1)NC(=O)[C@H](CC1CCCCC1)NC(=O)Cc1cccs1 (some centres undefined) | 39000 nM

System: HUVEC
Test: Antiinvasive activity in VEGF-stimulated HUVEC assessed as cellular migration after 24 hrs by fluorescence assay relative to control
Assay type: functional, Homo sapiens
Set-up: concentration or dose not given beside the values
Conditions: not given

Structure (SMILES) | Activity
CCOC(=O)CNC(=O)C(=O)C(COCc1ccccc1)NC(=O)[C@H](CC1CCCCC1)NC(=O)c1cc2ccccc2n1C (some centres undefined) | 55%
CCOC(=O)CNC(=O)C(=O)C(COCc1ccccc1)NC(=O)[C@H](CC1CCCCC1)NC(=O)Cc1cccc2ccccc12 (some centres undefined) | 54%
CCOC(=O)CNC(=O)C(=O)C(COCc1ccccc1)NC(=O)[C@H](CC1CCCCC1)NC(=O)c1cc(Cl)cc([N+](=O)[O-])c1 (some centres undefined) | 73%
N#C[C@H](COCc1ccccc1)NC(=O)[C@H](CC1CCCCC1)NC(=O)N1CCOCC1 | 83%
CCOC(=O)CNC(=O)C(=O)C(COCc1ccccc1)NC(=O)[C@H](CC1CCCCC1)NC(=O)Cc1cccs1 (some centres undefined) | 59%
CCOC(=O)CNC(=O)C(=O)C(COCc1ccccc1)NC(=O)[C@H](CC1CCCCC1)NC(=O)c1ccc(Br)o1 (some centres undefined) | 76%
CCOC(=O)CNC(=O)C(=O)C(COCc1ccccc1)NC(=O)[C@H](CC1CCCCC1)NC(=O)c1ccc(C)cc1 (some centres undefined) | 55%

System: not listed separately
Test: Cytotoxicity against human CL1-5 cells by MTT assay
Assay type: cell-based
Conditions: not given
How it was run: as §1

Structure (SMILES) | IC50
CCOC(=O)CNC(=O)C(=O)C(COCc1ccccc1)NC(=O)[C@H](CC1CCCCC1)NC(=O)c1cc(SC)ccc1Cl (some centres undefined) | 32000 nM
CCOC(=O)CNC(=O)C(=O)C(COCc1ccccc1)NC(=O)[C@H](CC1CCCCC1)NC(=O)c1cc(Cl)cc([N+](=O)[O-])c1 (some centres undefined) | > 50000 nM
N#C[C@H](COCc1ccccc1)NC(=O)[C@H](CC1CCCCC1)NC(=O)N1CCOCC1 | > 50000 nM
CCOC(=O)CNC(=O)C(=O)C(COCc1ccccc1)NC(=O)[C@H](CC1CCCCC1)NC(=O)Cc1cccs1 (some centres undefined) | > 50000 nM

Target: Procathepsin L (Homo sapiens) (UniProt P07711)
Sequence (P07711 114-333 limits assumed): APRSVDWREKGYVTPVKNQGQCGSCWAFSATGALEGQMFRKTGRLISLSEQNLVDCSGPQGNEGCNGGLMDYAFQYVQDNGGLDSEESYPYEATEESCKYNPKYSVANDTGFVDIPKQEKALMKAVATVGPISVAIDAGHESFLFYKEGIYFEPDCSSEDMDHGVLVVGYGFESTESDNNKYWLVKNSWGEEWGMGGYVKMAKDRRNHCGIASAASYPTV
Test: Inhibition of cathepsin L assessed as proteolytic activity at 40 nM by fluorimetric assay
Set-up: Activity: scale not given: the % may be the effect or the level left
Conditions: not given

Structure (SMILES) | Activity
CCOC(=O)CNC(=O)C(=O)C(COCc1ccccc1)NC(=O)[C@H](CC1CCCCC1)NC(=O)c1cc(SC)ccc1Cl (some centres undefined) | 17.4%
N#C[C@H](COCc1ccccc1)NC(=O)[C@H](CC1CCCCC1)NC(=O)N1CCOCC1 | 44.8%

Target: Cathepsin S (Homo sapiens, UniProt P25774)
Sequence (P25774 whole entry): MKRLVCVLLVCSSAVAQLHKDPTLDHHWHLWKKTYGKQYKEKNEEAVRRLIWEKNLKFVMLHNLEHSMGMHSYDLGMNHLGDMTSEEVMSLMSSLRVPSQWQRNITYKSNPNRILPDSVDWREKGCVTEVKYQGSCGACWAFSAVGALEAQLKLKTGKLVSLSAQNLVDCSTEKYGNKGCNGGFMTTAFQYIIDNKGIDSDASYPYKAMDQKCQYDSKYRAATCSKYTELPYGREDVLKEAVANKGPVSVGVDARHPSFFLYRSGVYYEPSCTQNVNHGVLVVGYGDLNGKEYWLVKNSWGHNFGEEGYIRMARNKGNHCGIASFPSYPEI
Test: Inhibition of human recombinant cathepsin S expressed in Escherichia coli BL21 (DE3) after 10 mins by fluorescence assay
Conditions: not given

IC50 | Structure (SMILES)
7.2 nM | CCOC(=O)CNC(=O)C(=O)C(COCc1ccccc1)NC(=O)[C@H](CC1CCCCC1)NC(=O)Cc1cccs1 (some centres undefined)
2.3 nM | CCOC(=O)CNC(=O)C(=O)C(COCc1ccccc1)NC(=O)[C@H](CC1CCCCC1)NC(=O)c1ccc(Br)o1 (some centres undefined)
6.2 nM | CCOC(=O)CNC(=O)C(=O)C(COCc1ccccc1)NC(=O)[C@H](CC1CCCCC1)NC(=O)c1ccc(C)cc1 (some centres undefined)

The remaining lines, values behind:

Structure (SMILES) | IC50
CCOC(=O)CNC(=O)C(=O)C(COCc1ccccc1)NC(=O)[C@H](CC1CCCCC1)NC(=O)c1cc2ccccc2n1C (some centres undefined) | 7.1 nM
CCOC(=O)CNC(=O)C(=O)C(COCc1ccccc1)NC(=O)[C@H](CC1CCCCC1)NC(=O)Cc1cccc2ccccc12 (some centres undefined) | 5.7 nM
CCOC(=O)CNC(=O)C(=O)C(COCc1ccccc1)NC(=O)[C@H](CC1CCCCC1)NC(=O)c1cc(SC)ccc1Cl (some centres undefined) | 3.6 nM
CCOC(=O)CNC(=O)C(=O)C(COCc1ccccc1)NC(=O)[C@H](CC1CCCCC1)NC(=O)c1cc(Cl)cc([N+](=O)[O-])c1 (some centres undefined) | 22.8 nM
